According to ChEMBL document CHEMBL4480442, “Phloroglucinols with Immunosuppressive Activities from the Fruits of Eucalyptus globulus” (J Nat Prod, 2019):
Active and inactive are the calls of the source. No cut-off for these calls is given here.

Assays:
[1] = […], ratio of CC50 for BALB/c mouse lymph node cells to IC50 for immunosuppressive activity in BALB/c mouse lymph node cells assessed as inhibition of concanavalin A stimulated T-cell proliferation
[2] = Immunosuppressive activity in BALB/c mouse lymph node cells assessed as inhibition of concanavalin A stimulated T-cell proliferation measured after 48 hrs by CCK8 assay; format: functional
[3] = Cytotoxicity against BALB/c mouse lymph node cells assessed as reduction in cell viability measured after 48 hrs by CCK8 assay; format: cell-based
[4] = Immunosuppressive activity in concanavalin A stimulated BALB/c mouse lymph node cells assessed as induction of apoptosis by measuring necrotic cells at 1 uM measured after 48 hrs by Annexin-V/propidium iodide staining based flow cytometry (reference value: 0%); format: functional
[5] = Immunosuppressive activity in concanavalin A stimulated BALB/c mouse lymph node cells assessed as induction of apoptosis by measuring viable cells at 10 uM measured after 48 hrs by Annexin-V/propidium iodide staining based flow cytometry (reference value: 99.7%); format: functional
[6] = biological target: RAC-alpha serine/threonine-protein kinase (Mus musculus) (UniProt P31750); assay: Inhibition of AKT phosphorylation in concanavalin A stimulated BALB/c mouse lymph node cells assessed as IFNgamma level at 1 uM measured after 48 hrs by ELISA (reference value: 575.9 +/- 8.2 pg/ml)
Chain of RAC-alpha serine/threonine-protein kinase (Mus musculus) (P31750 whole entry): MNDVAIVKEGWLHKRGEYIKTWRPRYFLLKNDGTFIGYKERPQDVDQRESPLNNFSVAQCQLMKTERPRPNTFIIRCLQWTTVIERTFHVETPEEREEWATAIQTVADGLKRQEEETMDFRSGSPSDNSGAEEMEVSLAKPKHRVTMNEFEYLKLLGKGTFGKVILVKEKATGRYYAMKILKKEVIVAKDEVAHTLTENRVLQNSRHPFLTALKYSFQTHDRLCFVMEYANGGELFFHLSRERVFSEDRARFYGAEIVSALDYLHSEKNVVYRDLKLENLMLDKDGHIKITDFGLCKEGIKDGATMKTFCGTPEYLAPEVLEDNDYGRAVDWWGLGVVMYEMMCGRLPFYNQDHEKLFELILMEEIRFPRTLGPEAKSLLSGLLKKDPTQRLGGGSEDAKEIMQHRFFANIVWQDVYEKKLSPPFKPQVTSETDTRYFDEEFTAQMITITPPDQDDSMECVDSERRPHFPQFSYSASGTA

Mus musculus [7] = species: Mus musculus; assay: Immunosuppressive activity in concanavalin A stimulated BALB/c mouse lymph node cells assessed as caspase-3 activation at 1 to 20 uM measured after 48 hrs; format: functional
Mus musculus [8] = species: Mus musculus; assay: Immunosuppressive activity in BALB/c mouse lymph node cells assessed as inhibition of concanavalin A stimulated T-cell proliferation at 1 to 20 uM measured after 48 hrs by CCK8 assay; format: functional
Mus musculus [9] = species: Mus musculus; assay: Immunosuppressive activity in concanavalin A stimulated BALB/c mouse lymph node cells assessed as caspase-9 activation at 1 to 20 uM measured after 48 hrs; format: functional
[10] = biological target: RAC-alpha serine/threonine-protein kinase (Mus musculus) (UniProt P31750); assay: Inhibition of AKT phosphorylation in concanavalin A stimulated BALB/c mouse lymph node cells assessed as IL4 level at 20 uM measured after 48 hrs by ELISA (reference value: 142.4 +/- 12.4 pg/ml)
Summary of the method: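 ELISA for IL-4 or IFN-γ in culture medium: BALB/c […] cells, 2 × 10^6 cells/well, stimulated with ConA (5 μg/mL) with compound at 1, 10, 20 μM for 48 h; absorbance at 450 nm; means ± SEM of three independent experiments.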

[11] = Immunosuppressive activity in concanavalin A stimulated BALB/c mouse lymph node cells assessed as induction of apoptosis by measuring necrotic cells at 10 uM measured after 48 hrs by Annexin-V/propidium iodide staining based flow cytometry (reference value: 0%); format: functional
Mus musculus [12] = species: Mus musculus; assay: Immunosuppressive activity in concanavalin A stimulated BALB/c mouse lymph node cells assessed as increase in ratio of Bax/Bcl2 level at 1 to 20 uM measured after 48 hrs by Western blotting analysis; format: functional
Summary of the method: (§1)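 Mouse […] cells, 2 × 10^6 cells/well, ConA (5 μg/mL) with compound at 1, 10, 20 μM for 48 h; cells washed with PBS, protein extracted and Western blotted; band densities quantified as Bax/Bcl-2 ratio and cytoplasmic/mitochondrial cytochrome c ratio; three independent experiments, means ± SEM.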

[13] = Immunosuppressive activity in concanavalin A stimulated BALB/c mouse lymph node cells assessed as induction of apoptosis by measuring viable cells at 1 uM measured after 48 hrs by Annexin-V/propidium iodide staining based flow cytometry (reference value: 99.7%); format: functional
[14] = Immunosuppressive activity in concanavalin A stimulated BALB/c mouse lymph node cells assessed as induction of apoptosis by measuring late apoptotic cells at 20 uM measured after 48 hrs by Annexin-V/propidium iodide staining based flow cytometry (reference value: 0.2%); format: functional
[15] = biological target: RAC-alpha serine/threonine-protein kinase (Mus musculus) (UniProt P31750); assay: Inhibition of AKT phosphorylation in concanavalin A stimulated BALB/c mouse lymph node cells assessed as IFNgamma level at 20 uM measured after 48 hrs by ELISA (reference value: 575.9 +/- 8.2 pg/ml)
[16] = Immunosuppressive activity in concanavalin A stimulated BALB/c mouse lymph node cells assessed as induction of apoptosis by measuring necrotic cells at 20 uM measured after 48 hrs by Annexin-V/propidium iodide staining based flow cytometry (reference value: 0%); format: functional
[17] = Immunosuppressive activity in concanavalin A stimulated BALB/c mouse lymph node cells assessed as induction of apoptosis by measuring early apoptotic cells at 10 uM measured after 48 hrs by Annexin-V/propidium iodide staining based flow cytometry (reference value: 0.1%); format: functional
[18] = Immunosuppressive activity in concanavalin A stimulated BALB/c mouse lymph node cells assessed as induction of apoptosis by measuring viable cells at 20 uM measured after 48 hrs by Annexin-V/propidium iodide staining based flow cytometry (reference value: 99.7%); format: functional
[19] = Immunosuppressive activity in concanavalin A stimulated BALB/c mouse lymph node cells assessed as induction of apoptosis by measuring early apoptotic cells at 20 uM measured after 48 hrs by Annexin-V/propidium iodide staining based flow cytometry (reference value: 0.1%); format: functional
[20] = Immunosuppressive activity in concanavalin A stimulated BALB/c mouse lymph node cells assessed as induction of apoptosis by measuring late apoptotic cells at 1 uM measured after 48 hrs by Annexin-V/propidium iodide staining based flow cytometry (reference value: 0.2%); format: functional
[21] = biological target: RAC-alpha serine/threonine-protein kinase (Mus musculus) (UniProt P31750); assay: Inhibition of AKT phosphorylation in concanavalin A stimulated BALB/c mouse lymph node cells assessed as IL4 level at 1 uM measured after 48 hrs by ELISA (reference value: 142.4 +/- 12.4 pg/ml)
[22] = biological target: RAC-alpha serine/threonine-protein kinase (Mus musculus) (UniProt P31750); assay: Inhibition of AKT phosphorylation in concanavalin A stimulated BALB/c mouse lymph node cells at 20 uM measured after 48 hrs by Western blotting analysis
Mus musculus [23] = species: Mus musculus; assay: Immunosuppressive activity in concanavalin A stimulated BALB/c mouse lymph node cells assessed as increase in cytochrome c levels in cytoplasm at 1 to 20 uM measured after 48 hrs by Western blotting analysis; format: functional; summary of the method: as §1
Mus musculus [24] = species: Mus musculus; assay: Immunosuppressive activity in BALB/c mouse lymph node cells assessed as inhibition of concanavalin A stimulated T-cell proliferation by measuring increase in LDH release at 1 to 20 uM; format: functional
[25] = Immunosuppressive activity in concanavalin A stimulated BALB/c mouse lymph node cells assessed as induction of apoptosis by measuring early apoptotic cells at 1 uM measured after 48 hrs by Annexin-V/propidium iodide staining based flow cytometry (reference value: 0.1%); format: functional
[26] = Immunosuppressive activity in concanavalin A stimulated BALB/c mouse lymph node cells assessed as induction of apoptosis by measuring late apoptotic cells at 10 uM measured after 48 hrs by Annexin-V/propidium iodide staining based flow cytometry (reference value: 0.2%); format: functional
[27] = biological target: RAC-alpha serine/threonine-protein kinase (Mus musculus) (UniProt P31750); assay: Inhibition of AKT phosphorylation in concanavalin A stimulated BALB/c mouse lymph node cells assessed as IL4 level at 10 uM measured after 48 hrs by ELISA (reference value: 142.4 +/- 12.4 pg/ml)

CO[C@]1(C)CC[C@@H]2[C@H]([C@H]3[C@H]1CC[C@]3(C)[C@@H](CC(C)C)c1c(O)c(C=O)c(O)c(C=O)c1O)C2(C)C
Ratio CC50/IC50 [1]: 8.5 | IC50 [2]: 68.4 µM | CC50 at 48 h [3]: 578 µM

CC(C)C[C@H]1c2c(O)c(C=O)c(O)c(C=O)c2O[C@]2(C)C=C[C@@](O)(C(C)C)CC12 (stereo partly drawn)
Activity [4]: 9.1% | Ratio CC50/IC50 [1]: 56.3 | Activity [5]: 32.3% | Activity [6]: 347 pg/mL | Activity (Mus musculus [7]): Active | Activity (Mus musculus [8]): Active | Activity (Mus musculus [9]): Active | Activity [10]: 68.9 pg/mL | Activity [11]: 5.7% | Activity (Mus musculus [12]): Active | Activity [13]: 47.5% | Activity [14]: 31.7% | Activity [15]: 52.5 pg/mL | Activity [16]: 1% | Activity [17]: 42.7% | Activity [18]: 4.2% | IC50 [2]: 11.8 µM | Activity [19]: 63.1% | Activity [20]: 18.3% | Activity [21]: 118 pg/mL | CC50 at 48 h [3]: 664 µM | inhibition [22]: Active | Activity (Mus musculus [23]): Active | Activity (Mus musculus [24]): Active | Activity [25]: 25.1% | Activity [26]: 19.3% | Activity [27]: 99.7 pg/mL

CC(C)C[C@H](c1c(O)c(C=O)c(O)c(C=O)c1O)C1CC[C@@H](C)C2=C[C@@H](C(C)(C)O)CC[C@@]21C (stereo partly drawn)
Ratio CC50/IC50 [1]: 10.4 | IC50 [2]: 52.3 µM | CC50 at 48 h [3]: 544 µM

CO[C@]1(C)CC[C@@H]2[C@H]([C@H]3[C@H]1CC[C@]3(C)[C@H](CC(C)C)c1c(O)c(C=O)c(O)c(C=O)c1O)C2(C)C
Ratio CC50/IC50 [1]: 15.7 | IC50 [2]: 35.8 µM | CC50 at 48 h [3]: 562 µM

CCC(C)C(=O)c1c(O)c(C)c(OC)c(C)c1O (stereo not drawn)
Ratio CC50/IC50 [1]: 8.9 | IC50 [2]: 70.2 µM | CC50 at 48 h [3]: 623 µM

CC(C)C[C@H](c1c(O)c(C=O)c(O)c(C=O)c1O)[C@@]1(C)CC[C@@H]2[C@@H]1[C@H]1[C@@H](CC[C@]2(C)O)C1(C)C
Ratio CC50/IC50 [1]: 22.7 | IC50 [2]: 26.3 µM | CC50 at 48 h [3]: 597 µM

CC(C)CC(=O)c1c(O)c(C=O)c(O)c(C[C@@]2(C)CCC3C2[C@H]2[C@@H](CC[C@@]3(C)O)C2(C)C)c1O (stereo partly drawn)
Ratio CC50/IC50 [1]: 30.5 | IC50 [2]: 18.2 µM | CC50 at 48 h [3]: 554 µM

C=C1CC[C@@H]2[C@H](C3C1CC[C@]3(C)C(CC(C)C)c1c(O)c(C=O)c(O)c(C=O)c1O)C2(C)C (stereo partly drawn)
Ratio CC50/IC50 [1]: 8.3 | IC50 [2]: 69.6 µM | CC50 at 48 h [3]: 541 µM

CC(C)C[C@@H](c1c(O)c(C=O)c(O)c(C=O)c1O)[C@@]1(C)C=C2C(C)CC[C@H](C(C)(C)O)C2CC1 (stereo partly drawn)
Ratio CC50/IC50 [1]: 14.5 | IC50 [2]: 41.2 µM | CC50 at 48 h [3]: 596 µM

CC(C)C[C@@H](c1c(O)c(C=O)c(O)c(C=O)c1O)C1CC[C@@H](C)C2=C[C@@H](C(C)(C)O)CC[C@@]21C (stereo partly drawn)
Ratio CC50/IC50 [1]: 14.2 | IC50 [2]: 42.4 µM | CC50 at 48 h [3]: 602 µM

CC(C)CC(=O)c1c(O)c(C=O)c(O)c(C[C@H]2CC[C@@](C)(O)C3[C@H]4[C@@H](CC[C@@]32C)C4(C)C)c1O (stereo partly drawn)
Ratio CC50/IC50 [1]: 16.9 | IC50 [2]: 35.3 µM | CC50 at 48 h [3]: 598 µM

CC(C)C[C@@H]1c2c(O)c(C=O)c(O)c(C=O)c2O[C@]2(C)C=C[C@@](O)(C(C)C)CC12 (stereo partly drawn)
Ratio CC50/IC50 [1]: 64.2 | IC50 [2]: 10.2 µM | CC50 at 48 h [3]: 656 µM

CC(C)C[C@H](c1c(O)c(C=O)c(O)c(C=O)c1O)[C@@]1(C)CC[C@@H]2[C@@H]1[C@H]1[C@@H](CC[C@@]2(C)O)C1(C)C [MACROCARPAL B]
Ratio CC50/IC50 [1]: 18.4 | IC50 [2]: 31.2 µM | CC50 at 48 h [3]: 570 µM

CC(C)C[C@@H](c1c(O)c(C=O)c(O)c(C=O)c1O)[C@@]1(C)CC[C@@H]2[C@@H]1[C@H]1[C@@H](CC[C@@]2(C)O)C1(C)C [MACROCARPAL A]
Ratio CC50/IC50 [1]: 29.2 | IC50 [2]: 20.4 µM | CC50 at 48 h [3]: 597 µM

COc1c(C)c(O)c(C)c(O)c1C(=O)CC(C)C
Ratio CC50/IC50 [1]: 5 | IC50 [2]: 133 µM | CC50 at 48 h [3]: 670 µM

C/C1=C/[C@H]2[C@@H](CC[C@]3(C)Oc4c(C=O)c(O)c(C=O)c(O)c4[C@@H](CC(C)C)C3CC1)C2(C)C (stereo partly drawn)
Ratio CC50/IC50 [1]: 4.6 | IC50 [2]: 129 µM | CC50 at 48 h [3]: 600 µM

CC(C)C[C@H]1c2c(O)c(C=O)c(O)c(C=O)c2O[C@]23CC[C@@]1(C)C2[C@H]1[C@@H](CC[C@@H]3C)C1(C)C (stereo partly drawn)
Ratio CC50/IC50 [1]: 8.5 | IC50 [2]: 69.3 µM | CC50 at 48 h [3]: 588 µM

CC(C)CC(=O)c1c(O)c(C=O)c(O)c(C[C@H]2CC[C@H](C)C3=C[C@@H](C(C)(C)O)CC[C@@]32C)c1O
Ratio CC50/IC50 [1]: 30.2 | IC50 [2]: 19.1 µM | CC50 at 48 h [3]: 578 µM
